Data set [1] can be described thus: melting temperature; fluorescence melt of hairpins on a sequencing array, two-state fit, raised by 9.35 °C to match UV melts. Conditions: sodium 0.088 M. In a few lines:
(§1)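 Folding enthalpy and melting temperature come from bootstrapped two-state fits to Cy3 fluorescence of library hairpins carrying annealed Cy3 and quencher oligos on a sequenced MiSeq flow cell. Imaging was done in 50 mM Na-HEPES pH 8.0, 25 mM NaCl, stepping by 2.5 °C up to 60 °C, and signals were normalised to pre-quench Cy3 and to control constructs. Results of four replicates were combined by inverse variance, and fitted temperatures were raised by 9.35 °C to match UV melts.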

Data set [2] can be described thus: folding enthalpy; higher = less favourable; fluorescence melt of hairpins on a sequencing array, two-state fit. Conditions: sodium 0.088 M. In a few lines:
as §1

Consider 55 sequences from the array DNA melting data of Ke et al. (doi:10.1101/2024.01.08.574731).

Regarding GGTCATCGAAAGATACC (((.(((....)))))), the Tm in data set [1] is 38.4 °C. In addition, the folding enthalpy in data set [2] was -24.2 kcal/mol.
Taken in the same sequence, the figures for GATTCAGGAAACTGAATC (((((((....))))))) were 55.7 °C and -36.9 kcal/mol.
Taken in the same sequence, the figures for CCAGGGAAACCTGG (((((....))))) were 53 °C and -20.6 kcal/mol.
For GATCTACTTGTAGATC ((((((....)))))) the same measures were 56.2 °C and -41.1 kcal/mol.
Regarding GCATGGGGAAACTCGTGC (((.(.(....).).))), the Tm in data set [1] is 41 °C. For the same sequence, the folding enthalpy in data set [2] was -26.2 kcal/mol.
Taken in the same sequence, the figures for CGGCGACGGAAACGTCCG (((..(((....)))))) were 38.5 °C and -17.4 kcal/mol.
For GTTATACGAAAGTACAAC (((.(((....))).))) the same measures were 33.2 °C and -17.4 kcal/mol.
Taken in the same sequence, the figures for GCAAGCCGAAAGGCTGC (((.(((....)))))) were 68.5 °C and -18.8 kcal/mol.
As for GTGGAACGAAAGTTTCAC (((.(((....))).))), the Tm in data set [1] came to 53.2 °C. Besides, in data set [2], the folding enthalpy was -42.7 kcal/mol.
For GGTATTGGAAACAATATC (.(((((....))))).) the same measures were 37.1 °C and -24.9 kcal/mol.
As for GTTGGGGGAAACCCCAAC (((((((....))))))), the Tm in data set [1] was 65.6 °C. Further, in data set [2], the folding enthalpy is -45.9 kcal/mol.
As to GGAGTTGGAAACAACCCC ((.((((....)))).)), the Tm in data set [1] was found to be 43.5 °C. Further, the folding enthalpy in data set [2] is -22.8 kcal/mol.
Regarding GATCGAAGTTCGATC ((((((...)))))), the Tm in data set [1] is 50.3 °C. The folding enthalpy in data set [2] was -38.4 kcal/mol.
For GTGAAGCGAAAGCTCCAC (((.(((....))).))) the same measures were 50 °C and -24 kcal/mol.
Taken in the same sequence, the figures for GATCGCTAACGCGATC ((((((....)))))) were 66.5 °C and -35.7 kcal/mol.
Regarding GAAGTCGGAAACGACTCC (.(((((....))))).), the Tm in data set [1] was 41.3 °C. Also, the folding enthalpy in data set [2] was -13.2 kcal/mol.
As to GCTACTGGAAACAATAGC ((((.((....)).)))), the Tm in data set [1] worked out at 31.3 °C. The folding enthalpy in data set [2] was -18.5 kcal/mol.
With GGATACGAAAGTACTCC ((((((....))).))), in data set [1], the Tm came to 37.9 °C. For the same sequence, the folding enthalpy in data set [2] is -22.9 kcal/mol.
In the case of GATGAGGGAAACTTCATC (((((.(....).))))), the Tm in data set [1] turned out to be 37.1 °C. In data set [2], the folding enthalpy was -25 kcal/mol.
Taken in the same sequence, the figures for GAATAAGGAAACTTATTC (((((((....))))))) were 44.6 °C and -33.5 kcal/mol.
With GATCGCAGAAGCGATC ((((((....)))))), the Tm in data set [1] was 66.9 °C. The folding enthalpy in data set [2] was -30.8 kcal/mol.
In the case of GCGGCGACCGC ((((...)))), the Tm in data set [1] worked out at 55.8 °C. In addition, the folding enthalpy in data set [2] is -16 kcal/mol.
Taken in the same sequence, the figures for GTGATCGGAAACAATCAC (((((.(....).))))) were 36.3 °C and -32.9 kcal/mol.
For GTCCTAACGAAAGTTGAC (((..(((....)))))) the same measures were 26.6 °C and -10.9 kcal/mol.
For GCAAAGCGAAAGCAGTGC (((..((....))..))) the same measures were 44.7 °C and -14 kcal/mol.
For the sequence GAAATGCGAAAGCAATTC (((.(((....))).))), in data set [1], the Tm was determined as 45.3 °C. Besides, in data set [2], the folding enthalpy is -20 kcal/mol.
Taken in the same sequence, the figures for CGTATCGGAAACGACACG (((.(((....))).))) were 42.6 °C and -31.2 kcal/mol.
Taken in the same sequence, the figures for GGACATACGAAAGTATCC (((..(((....)))))) were 26.8 °C and -10.9 kcal/mol.
Taken in the same sequence, the figures for GATCTCGGGTGAGATC ((((((....)))))) were 52.2 °C and -30 kcal/mol.
Consider GGCGTGGGAAACCGCGTC (.((.((....)).)).), for which the Tm in data set [1] is 52.2 °C. For the same sequence, in data set [2], the folding enthalpy is -27.4 kcal/mol.
As to GATCGGTGCCCCGATC ((((((....)))))), the Tm in data set [1] stood at 57 °C. In data set [2], the folding enthalpy is -29.1 kcal/mol.
Taken in the same sequence, the figures for GGTGACGAAAGTCTCACC ((((((....)))..))) were 40.9 °C and -15.1 kcal/mol.
For GGGTCAGCGAAAGCTCCC (((..(((....)))))) the same measures were 42.7 °C and -17.7 kcal/mol.
For the sequence GCTTTCGAAAGAACAAGC ((((((....)))..))), the Tm in data set [1] amounted to 31.8 °C. Moreover, in data set [2], the folding enthalpy is -24.3 kcal/mol.
Take GATCAGTCAGCTGATC ((((((....)))))): the Tm in data set [1] turned out to be 51.3 °C. The folding enthalpy in data set [2] is -40.9 kcal/mol.
Regarding GGATCCGAAAGGATATCC ((((((....)))..))), in data set [1], the Tm was determined as 40.7 °C. The folding enthalpy in data set [2] was -15.2 kcal/mol.
For GGAGGCGAAAGCCGTTCC ((((((....)))..))) the same measures were 41.6 °C and -8.29 kcal/mol.
Taken in the same sequence, the figures for GTTCTACGAAAGTAAAC (((.(((....)))))) were 27.6 °C and -10.8 kcal/mol.
On to GATCATTTGCATGATC ((((((....)))))), for which the Tm in data set [1] amounted to 46.4 °C. The folding enthalpy in data set [2] is -34.4 kcal/mol.
On to CGACCCCGGAAACGGTCG (((..(((....)))))), for which the Tm in data set [1] was determined as 44.4 °C. Besides, the folding enthalpy in data set [2] is -21.3 kcal/mol.
As for GGTGTTGGAAACAGTACC (((..((....))..))), in data set [1], the Tm was found to be 31.7 °C. For the same sequence, the folding enthalpy in data set [2] is -18.7 kcal/mol.
Taken in the same sequence, the figures for GTGGTCGAAAGACTTCAC ((((((....)))..))) were 31.9 °C and -15.2 kcal/mol.
On to GTGGAGGGAAACCCCCAC ((((.((....)).)))), for which the Tm in data set [1] worked out at 48.8 °C. Also, the folding enthalpy in data set [2] is -30.6 kcal/mol.
Taken in the same sequence, the figures for GGATTCGAAAGAACTTCC ((((((....)))..))) were 28.4 °C and -8.73 kcal/mol.
Taken in the same sequence, the figures for GATCGCGATGGCGATC ((((((....)))))) were 68.8 °C and -37.7 kcal/mol.
Take GATCCTGGGTAGGATC ((((((....)))))): in data set [1], the Tm was determined as 51.3 °C. Further, the folding enthalpy in data set [2] was -33.4 kcal/mol.
Take GAGAGGGCGAAAGCCCTC (((..(((....)))))): the Tm in data set [1] came to 66.5 °C. Also, in data set [2], the folding enthalpy was -6.41 kcal/mol.
Taken in the same sequence, the figures for GCGTAAGGAAACTTACGC (((((((....))))))) were 63.4 °C and -44.5 kcal/mol.
On to GATCCTGGGCAGGATC ((((((....)))))), for which, in data set [1], the Tm was 54.2 °C. Moreover, in data set [2], the folding enthalpy is -35.7 kcal/mol.
On to GTGCTAGCGAAAGCTCAC (((..(((....)))))), for which the Tm in data set [1] was 42.1 °C. Besides, the folding enthalpy in data set [2] is -9.59 kcal/mol.
For GGATGCGGAAACGCGTCC (((.(((....))).))) the same measures were 61.8 °C and -47.5 kcal/mol.
For GGCTTCGGAAACGGAGCC ((((.((....)).)))) the same measures were 59.1 °C and -42.2 kcal/mol.
Taken in the same sequence, the figures for GCCAGGGGAAACCCCAGC ((..(((....)))..)) were 38.3 °C and -21.5 kcal/mol.
In the case of GTTAGAGGAAACTTTAAC ((((.((....)).)))), the Tm in data set [1] was 27.5 °C. In addition, the folding enthalpy in data set [2] is -15.5 kcal/mol.
Turning to GCGTCTCAACGC ((((....)))), the Tm in data set [1] amounted to 56.6 °C. In addition, the folding enthalpy in data set [2] is -20.3 kcal/mol.
